pKi: −log10 of the molar value. Calls of active or inactive are those of the source. The rule behind the calls is not given here.
How the values were obtained:
Rattus norvegicus [1] = species on record: Rattus norvegicus; experiment: Partial agonist activity at central-type benzodiazepine receptor in Sprague-Dawley rat cerebrocortical synaptoneurosomes assessed as increase in 36Cl- influx after 10 secs by liquid-phase scintillation beta-counting method
Mus musculus [2] = species on record: Mus musculus; experiment: Myorelaxant effect in mouse assessed as effect on motor coordination after 30 mins by rotarad test; format: organism-based; details: in vivo, 0.5 h
Summary of the method: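 Rota-rod test of motor coordination in mice, with compounds given per os 30 min before testing. Values are mean ± SEM of at least 10 mice.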

Mus musculus [3] = experiment: Anxiolytic activity against mouse assessed as increase in time spent in light box at 10 mg/kg, po administered 30 mins before test by light-dark box test; format: functional, organism-based
Summary of the method: (§1)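 Light-dark box in mice measured time in the light compartment. Compounds were given per os 30 min before testing, and diazepam 1 mg kg-1 subcutaneously as reference. Values are mean ± SEM of at least 10 mice, compared with vehicle-treated animals.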

[4] = Displacement of [3H]-flumazenil from central-type benzodiazepine receptor in bovine cortical membrane after 90 mins by liquid-phase scintillation beta-counting method; format: cell membranes, Bos taurus
Summary of the method: (§2)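 Competition binding against radiolabelled antagonist [3H]flumazenil in cortical membranes (bovine; human where listed); Ki reported as mean ± SEM of three independent determinations.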

Bos taurus = species on record: Bos taurus; experiment: Selectivity ratio, ratio of Ki for central-type benzodiazepine receptor in bovine cortical membrane to Ki for central-type benzodiazepine receptor in bovine cortical membrane in presence of 50 uM of GABA; format: cell membranes
Mus musculus [5] = experiment: Neurotoxicity in mouse assessed as effect on neurological and muscular abilities at 10 mg/kg, po after 30 mins by Hole-Board test; format: toxicity, organism-based; details: in vivo, 0.5 h
Summary of the method: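 Hole-board test 30 min after oral dosing at 10 mg kg-1 counted movements (motor activity) and head inspections (exploratory activity). Values are mean ± SEM of at least 10 mice, compared with vehicle controls.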

Mus musculus [6] = experiment: Antiamnestic activity in scopolamine induced mouse amnesia model assessed as time of retention session in light box at 30 mg/kg, po administered 30 mins before test by passive avoidance test (reference value: 44.8 +/- 8.1 secs); format: functional
Summary of the method: (§3)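 Passive avoidance in mice: compounds were given per os 30 min before the test, and scopolamine 1.5 mg kg-1 i.p. immediately after the punishment. Read-out was time recorded during the retention session. Values are mean ± SEM of at least 10 mice, compared with vehicle-treated animals.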

[7] = Displacement of [3H]-flumazenil from central-type benzodiazepine receptor in human cortical membrane after 90 mins by liquid-phase scintillation beta-counting method; format: cell membranes; summary of the method: as §2
Rattus norvegicus [8] = species on record: Rattus norvegicus; experiment: Partial inverse agonist activity at central-type benzodiazepine receptor in Sprague-Dawley rat cerebrocortical synaptoneurosomes assessed as decrease in 36Cl- flow after 10 secs by liquid-phase scintillation beta-counting method
Homo sapiens = species on record: Homo sapiens; experiment: Selectivity ratio, ratio of Ki for central-type benzodiazepine receptor in human cortical membrane to Ki for central-type benzodiazepine receptor in human cortical membrane in presence of 50 uM of GABA; format: cell membranes
Rattus norvegicus [9] = species on record: Rattus norvegicus; experiment: Inverse agonist activity at central-type benzodiazepine receptor in Sprague-Dawley rat cerebrocortical synaptoneurosomes assessed as decrease in 36Cl- flow after 10 secs by liquid-phase scintillation beta-counting method
Rattus norvegicus [10] = species on record: Rattus norvegicus; experiment: Antagonist activity at central-type benzodiazepine receptor in Sprague-Dawley rat cerebrocortical synaptoneurosomes assessed as decrease in 36Cl- flow after 10 secs by liquid-phase scintillation beta-counting method
Brain [11] = experiment: Neuroprotective activity against oxygen-glucose deprivation and reoxygenation-induced injury in Sprague-Dawley rat brain cortical slices assessed as maximum recovery in LDH release at 5 uM treated during 90 mins of reperfusion phase measured after 90 mins by spetrophotometric method; format: functional
Summary of the method: (§4)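 Rat brain cortical slices in ACSF underwent 30 min oxygen/glucose deprivation, then 90 min reoxygenated ACSF (reperfusion). Controls were kept 120 min in ACSF. Compounds (0.1–100 µM) were added only during reperfusion, and LDH release was measured. Data are means ± SEM of at least 4 experiments, analysed by ANOVA with Dunnett post test. The effective concentration is that giving the largest reduction, and recovery is the % reversion at that concentration.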

Mus musculus [12] = experiment: Antiamnestic activity in scopolamine induced mouse amnesia model assessed as time spent in light box at 1 mg/kg, po administered 30 mins before test by passive avoidance test; format: functional, organism-based; summary of the method: as §3
Mus musculus [13] = experiment: Antiamnestic activity in mouse assessed as prevention of scopalamine-induced amnesia at 10 mg/kg, po administered 30 mins before test by passive avoidance test; format: functional, organism-based; summary of the method: as §3
Mus musculus [14] = experiment: Anxiolytic activity in mouse assessed as time spent in light box at 10 mg/kg, po administered 30 mins before test by light-dark box test; format: functional; summary of the method: as §1
Rattus norvegicus [15] = species on record: Rattus norvegicus; experiment: Selectivity ratio, ratio of Ki for central-type benzodiazepine receptor in rat cortical membrane to Ki for central-type benzodiazepine receptor in rat cortical membrane in presence of 50 uM of GABA; format: cell membranes
Summary of the method: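 GABA ratio is Ki without GABA divided by Ki with 50 µM GABA, from [3H]flumazenil competition binding in cortical membranes. Per the table footnote, ratio values were obtained in rat cortical membranes.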

[16] = Binding affinity to rat cortical membrane central-type benzodiazepine receptor measured after 90 mins by liquid-phase scintillation beta-counting method
Mus musculus [17] = experiment: Anxiolytic activity in mouse assessed as increase in time spent in light box at 1 mg/kg, po administered 30 mins before test by light-dark box test; format: functional, organism-based; summary of the method: as §1
Brain [18] = experiment: Neuroprotective activity against oxygen-glucose deprivation and reoxygenation-induced injury in Sprague-Dawley rat brain cortical slices assessed as maximum recovery in LDH release at 50 uM treated during 90 mins of reperfusion phase measured after 90 mins by spetrophotometric method; format: functional; summary of the method: as §4

Compound	pKi [4]	Ratio Ki (Bos taurus)	Antagonist activity (Rattus norvegicus [10])	further results
CCOC(=O)c1ncn2c1cc(C(=O)N(C)C)c1ccccc12	8.09	1.3		Activity (Rattus norvegicus [1]): Active; Activity (Mus musculus [2]): Non-toxic; Activity (Mus musculus [3]): Active; Activity (Mus musculus [5]): Non-toxic; Activity (Mus musculus [6]): inactive
CN1C(=O)CN=C(c2ccccc2F)c2cc([N+](=O)[O-])ccc21 [FLUNITRAZEPAM]	8.28	1.68		pKi [7]: 8.19; Activity (Rattus norvegicus [8]): Active; Ratio Ki (Homo sapiens): 1.61
CCOC(=O)c1ncn2c1CN(C)C(=O)c1cc(F)ccc1-2 [FLUMAZENIL]	8.72	1.03		pKi [7]: 8.70; Activity (Rattus norvegicus [8]): Active; Ratio Ki (Homo sapiens): 1.02
CCOC(=O)c1ncn2c1c(C)c(C(=O)O)c1ccccc12	6.98	1.2		Activity (Rattus norvegicus [1]): Active
CCOC(=O)c1ncn2c1c(C)c(C(=O)OC(C)(C)C)c1ccccc12	9.00	1.4		Activity (Rattus norvegicus [1]): Active
CCOC(=O)c1ncn2c1cc(C(=O)N(C)Cc1ccccc1)c1cc(F)ccc12	8.24	0.8		Activity (Rattus norvegicus [9]): Active
CC(C)(C)OC(=O)c1ncn2c1cc(-c1ccccc1)c1ccccc12	7.26	0.8		Activity (Rattus norvegicus [9]): Active
CCOC(=O)c1ncn2c1CN(C(C)=O)c1cc(F)ccc1-2	8.66	0.75		Activity (Rattus norvegicus [1]): Active; pKi [7]: 8.57; Activity (Rattus norvegicus [8]): Active; Ratio Ki (Homo sapiens): 0.95
CCOC(=O)c1ncn2c1c(C)c(C(=O)N(C)Cc1ccccc1)c1ccccc12	8.19	1.1	Active	
CCCN(CCC)C(=O)c1c(CC)c2c(C(=O)OC(C)(C)C)ncn2c2ccccc12	8.25	1.4		Activity (Rattus norvegicus [1]): Active; Activity (Brain [11]): 44.4%; Activity (Mus musculus [2]): Non-toxic; Activity (Mus musculus [12]): Active; Activity (Mus musculus [13]): Active; Activity (Mus musculus [5]): Non-toxic; Time (Mus musculus [14]): 172.5 s
CCOC(=O)c1ncn2c1c(C(=O)OCC)c(-c1ccccc1)c1ccccc12	5.66	0.66		Activity (Rattus norvegicus [9]): Active
CCCc1c(C(=O)N(CC)CC)c2ccccc2n2cnc(C(=O)OC(C)(C)C)c12	5.54	1.1		
CCOC(=O)c1ncn2c1cc(C(=O)N(C)Cc1ccccc1)c1cc(Br)ccc12			Active	Ratio Ki (Rattus norvegicus [15]): 0.9; pKi [16]: 7.62
CC(=O)N1Cc2c(C(=O)OC(C)(C)C)ncn2-c2ccccc21	8.14	0.98	Active	pKi [7]: 8.11; Ratio Ki (Homo sapiens): 1.04
C#Cc1ccc2c(c1)c(C(=O)N(C)Cc1ccccc1)cc1c(C(=O)OCC)ncn12			Active	Ratio Ki (Rattus norvegicus [15]): 0.95; pKi [16]: 6.79
CCCN(CCC)C(=O)c1cc2c(C(=O)OCC)ncn2c2ccccc12	9.04	1	Active	
CCOC(=O)c1ncn2c1cc(C(=O)N(C)Cc1ccccc1)c1ccccc12	7.70	0.52		Activity (Rattus norvegicus [9]): Active
CCCCN(C)C(=O)c1cc2c(C(=O)OCC)ncn2c2ccccc12	8.72	0.76		Activity (Mus musculus [2]): Non-toxic; Activity (Mus musculus [13]): Active; Activity (Mus musculus [3]): Active; Activity (Rattus norvegicus [9]): Active; Activity (Mus musculus [5]): Non-toxic
CCCc1c(C(=O)N(CC)CC)c2ccccc2n2cnc(C(=O)OCC)c12	6.77	0.9		
CN(C)C(=O)c1ncn2c1cc(-c1ccccc1)c1ccccc12	5.45	1.44		Activity (Rattus norvegicus [1]): Active

Compound	pKi [4]	Ratio Ki (Bos taurus)	Antagonist activity (Rattus norvegicus [10])	further results
CCCN(CCC)C(=O)c1c(C)c2c(C(=O)OC(C)(C)C)ncn2c2ccccc12	9.00	1.1	Active	Activity (Mus musculus [2]): Non-toxic; Activity (Mus musculus [13]): Active; Activity (Mus musculus [3]): Active; Activity (Mus musculus [17]): Active; Activity (Mus musculus [5]): Non-toxic
CCOC(=O)c1ncn2c1c(CO)c(-c1ccccc1)c1ccccc12	8.74	1.18		Activity (Rattus norvegicus [1]): Active; Activity (Brain [11]): 39.5%; pKi [7]: 8.70
CCCN(CCC)C(=O)c1cc2c(C(=O)OC(C)(C)C)ncn2c2ccccc12	8.92	1.1	Active	
CC(=O)N1Cc2c(C(=O)OC(C)(C)C)ncn2-c2ccc(F)cc21	9.00	1	Active	Activity (Rattus norvegicus [1]): Active; pKi [7]: 8.70; Ratio Ki (Homo sapiens): 1
CCOC(=O)Cc1c(-c2ccccc2)c2ccccc2n2cnc(C(=O)OCC)c12	8.42	0.72		Activity (Rattus norvegicus [9]): Active
CCOC(=O)c1ncn2c1c1c(c3ccccc32)CCC1	7.74	1.3		
C#CCN(C)C(=O)c1c(C)c2c(C(=O)OCC)ncn2c2ccccc12	8.92	1	Active	
CCOC(=O)c1ncn2c1cc(C(=O)N1CCN(C)CC1)c1ccccc12	7.26	1	Active	
CCOC(=O)c1cc2c(cn1)[nH]c1ccccc12				Activity (Rattus norvegicus [8]): Active
CCCc1c(C(=O)N(CCC)CCC)c2ccccc2n2cnc(C(=O)OC(C)(C)C)c12	5.84	1	Active	
CN(Cc1ccccc1)C(=O)c1ncn2c1cc(-c1ccccc1)c1ccccc12	6.35	0.92	Active	
CN(Cc1ccccc1)C(=O)c1cc2c(C(=O)OC(C)(C)C)ncn2c2ccccc12	7.85	0.98	Active	
CCCc1c(C(=O)N(CCC)CCC)c2ccccc2n2cnc(C(=O)OCC)c12	7.47	1.1	Active	
Cc1c(-c2ccccc2)c2ccccc2n2cnc(C(=O)OC(C)(C)C)c12	8.00	1	Active	
CCCN(CCC)C(=O)c1c(CC)c2c(C(=O)OCC)ncn2c2ccccc12	8.60	1.5		Activity (Rattus norvegicus [1]): Active; Activity (Mus musculus [2]): Non-toxic; Activity (Mus musculus [13]): Active; Activity (Mus musculus [3]): Active; Activity (Brain [18]): 44.3%; Activity (Mus musculus [5]): Non-toxic
CN(C)C(=O)c1cc2c(C(=O)OC(C)(C)C)ncn2c2ccccc12	7.96	1.6		Activity (Rattus norvegicus [1]): Active
CCOC(=O)c1ncn2c1cc(C(=O)N(C)Cc1ccccc1)c1cc(C#C[Si](C)(C)C)ccc12			Active	Ratio Ki (Rattus norvegicus [15]): 0.99; pKi [16]: 6.29
CCOC(=O)c1ncn2c1CN(C(C)=O)c1ccccc1-2	7.60	0.9	Active	pKi [7]: 7.48
CCOC(=O)c1ncn2c1cc(-c1ccccc1)c1ccccc12	7.38	0.9	Active	
